Experimental data from ChEMBL document CHEMBL1149162 (J Med Chem, 2004).
pEC50, pKi: −log10 of the molar value.

Assays:
D(2) dopamine receptor = D(2) dopamine receptor (Homo sapiens, UniProt P14416); experiment: Binding affinity against human Dopamine receptor D2 using [3H]spiperone as radioligand
D(4) dopamine receptor [1] = target: T1, D(4) dopamine receptor (Homo sapiens, UniProt P21917); experiment: Effective concentration against human Dopamine receptor D4
T1 sequence (P21917 whole entry): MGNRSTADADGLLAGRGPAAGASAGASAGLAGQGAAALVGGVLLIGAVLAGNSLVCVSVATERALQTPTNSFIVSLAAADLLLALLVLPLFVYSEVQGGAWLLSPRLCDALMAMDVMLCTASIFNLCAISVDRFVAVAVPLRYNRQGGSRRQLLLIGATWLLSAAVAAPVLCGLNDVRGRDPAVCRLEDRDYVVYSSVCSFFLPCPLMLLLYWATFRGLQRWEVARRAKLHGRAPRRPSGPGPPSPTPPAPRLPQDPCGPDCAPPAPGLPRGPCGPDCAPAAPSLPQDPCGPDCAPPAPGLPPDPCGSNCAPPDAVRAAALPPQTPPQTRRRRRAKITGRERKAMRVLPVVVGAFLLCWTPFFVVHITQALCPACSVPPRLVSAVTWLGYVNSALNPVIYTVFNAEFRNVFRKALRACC

D(4) dopamine receptor [2] = target: T1, D(4) dopamine receptor; experiment: Binding affinity against human Dopamine receptor D4 by [3H]-spiperone displacement.
[3] = target: T2, D(4) dopamine receptor (Homo sapiens) (UniProt P21917); experiment: D4 efficacy against human Dopamine receptor D4 expressed in HEK293 cells; format: functional, cell-based
T2 sequence (whole entry): T1 sequence (P21917 whole entry)

D(4) dopamine receptor [4] = target: T1, D(4) dopamine receptor; experiment: D4 efficacy was measured using recombinant human Dopamine receptor D4 expressed in HEK293 cells; format: cell-based
Method in brief: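 Human D4.4 co-expressed with Gαq05 in HEK293 cells, seeded at 20 000 cells/well and cultured 2 days. Loaded 1 h at room temperature with 4 μM Fluo-4 and 0.04% Pluronic F-127 in DPBS, then washed. Compound added on FLIPR and calcium fluorescence read for 3 min. EC50 is the concentration giving 50% signal; efficacy is % activation relative to 10 μM dopamine; n ≥ 3.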

[5] = target: T2, D(4) dopamine receptor (Homo sapiens); experiment: D4 efficacy was measured using recombinant human D4 receptor expressed in HEK293 cells; format: functional, cell-based
Method in brief: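 Human D4.4 coexpressed with Gαq05 in HEK293 cells, plated 20 000 cells/well and cultured 2 days. Cells loaded 1 h at room temperature with 4 μM Fluo-4 plus 0.04% Pluronic F-127 in DPBS, washed four times. Compound added on FLIPR and calcium fluorescence recorded for 3 min. Data normalized to 10 μM dopamine response. EC50 is concentration giving 50% signal. n ≥ 3, ±SEM.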

Chain of D(2) dopamine receptor (P14416 whole entry): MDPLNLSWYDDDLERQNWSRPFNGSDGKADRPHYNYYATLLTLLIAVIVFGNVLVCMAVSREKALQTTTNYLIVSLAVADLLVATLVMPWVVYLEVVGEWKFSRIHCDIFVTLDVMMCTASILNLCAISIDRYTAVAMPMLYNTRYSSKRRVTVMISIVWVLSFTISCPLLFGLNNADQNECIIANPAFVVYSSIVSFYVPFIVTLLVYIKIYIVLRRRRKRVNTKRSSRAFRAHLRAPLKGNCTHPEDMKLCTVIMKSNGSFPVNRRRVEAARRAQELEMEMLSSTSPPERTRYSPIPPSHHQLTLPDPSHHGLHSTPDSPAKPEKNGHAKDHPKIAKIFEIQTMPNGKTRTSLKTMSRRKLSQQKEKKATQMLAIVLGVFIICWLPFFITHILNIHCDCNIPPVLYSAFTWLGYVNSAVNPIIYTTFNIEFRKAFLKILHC

SMILES	pKi (D(2) dopamine receptor)	pEC50 (D(4) dopamine receptor [1])	pKi (D(4) dopamine receptor [2])	Efficacy [3]	pEC50 (D(4) dopamine receptor [4])	Efficacy [5]
Clc1ccc(N2CCN(Cc3cc4ccccn4n3)CC2)cc1	5.88	6.81	8.57			
COc1ccc(N2CCN(Cc3nc4ccccc4[nH]3)CC2)cc1			7.69	4.8%		
c1ccc2[nH]c(CN3CCN(c4ccncc4)CC3)nc2c1			< 5.00	4.8%		
Clc1ccccc1N1CCN(Cc2nc3ccc[nH]c-3n2)CC1	< 5.00	5.00	6.14			
c1cncc(N2CCN(Cc3nc4ccccc4[nH]3)CC2)c1			6.42	24.9%		
Fc1ccc(N2CCN(Cc3nc4ccccc4[nH]3)CC2)cc1			7.10	9.9%		
Clc1ccc(N2CCN(Cc3nc4ccccc4[nH]3)CC2)cc1	< 5.00		7.83	4.7%		
Clc1ccccc1N1CCN(Cc2nc3ccccc3[nH]2)CC1		9.00	8.07			
COc1ccccc1N1CCN(Cc2nc3ccccc3[nH]2)CC1		8.25	8.37			
c1ccc(N2CCN(Cc3nc4ccccc4[nH]3)CC2)nc1 [ABT-724]			6.78		7.91	
COc1cccc(N2CCN(Cc3nc4ccccc4[nH]3)CC2)c1			7.58	5%		
c1ccc(N2CCN(Cc3nc4ccccc4[nH]3)CC2)cc1		8.00	7.28	37.5%		
Clc1cccc(N2CCN(Cc3nc4ccccc4[nH]3)CC2)c1	< 5.00		8.02			3.8%
